Active and inactive are the calls of the source. No cut-off for these calls is given here.
Assays:
Jurkat [1] = test: Inhibition of apoptosis in human Jurkat cells assessed as caspase-9 expression relative to beta actin at 10 ug/ml after 24 hrs by RT-PCR analysis; assay type: functional
Summary of the method: (§1)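 Jurkat cells (10^6/mL) exposed to 10 µg/mL peptide for 24 h (described as overnight in methods), with DMSO control. Total RNA extracted with TRIzol. Caspase-3, -8 and -9 transcripts measured by SYBR qPCR: 95 C for 5 min, then 35 cycles of 95 C for 30 s and 60 C for 45 s. Values given in arbitrary units relative to β-actin.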

Jurkat [2] = test: Inhibition of apoptosis in human Jurkat cells assessed as caspase-8 expression relative to beta-actin at 10 ug/ml after 24 hrs by RT-PCR analysis; assay type: functional; summary of the method: as §1
PBMC [3] = test: Immunosuppressive activity in human PBMC assessed as inhibition of PHA-induced proliferation after 4 days by MTT assay; assay type: functional, cell-based
Summary of the method: (§2)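 PBMC (2×10^5 cells/well) in supplemented RPMI-1640, stimulated with 5 µg/mL PHA, with peptide at 1, 10 or 100 µg/mL. DMSO dilutions as control; no-PHA wells as baseline. Proliferation read by MTT after 4 days of incubation. Data given as mean OD of quadruplicate wells ± SE.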

PBMC [4] = test: Cytotoxicity against human PBMC assessed as reduction in cell viability at 10 ug/ml after 24 hrs by MTT assay; assay type: cell-based
Summary of the method: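 Single-donor PBMC isolated on LSM, resuspended in RPMI-1640 with 10% FCS, L-glutamine, pyruvate, 2-mercaptoethanol and antibiotics. Cells plated at 3×10^5 per well and cultured 24 h with peptide at 1, 10 or 100 µg/mL. Survival read by MTT and expressed as % viable cells versus matched DMSO controls.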

A-431 = test: Cytotoxicity against human A431 cells at 25 ug/ml; assay type: functional, cell-based
[5] = biological target: T1, Prostaglandin G/H synthase 2 (Homo sapiens) (UniProt P35354); test: Inhibition of human recombinant COX-2 assessed as PGE2 formation at 1000 pg/ml (reference value: 1072 ng/ml)
T1 sequence (whole entry): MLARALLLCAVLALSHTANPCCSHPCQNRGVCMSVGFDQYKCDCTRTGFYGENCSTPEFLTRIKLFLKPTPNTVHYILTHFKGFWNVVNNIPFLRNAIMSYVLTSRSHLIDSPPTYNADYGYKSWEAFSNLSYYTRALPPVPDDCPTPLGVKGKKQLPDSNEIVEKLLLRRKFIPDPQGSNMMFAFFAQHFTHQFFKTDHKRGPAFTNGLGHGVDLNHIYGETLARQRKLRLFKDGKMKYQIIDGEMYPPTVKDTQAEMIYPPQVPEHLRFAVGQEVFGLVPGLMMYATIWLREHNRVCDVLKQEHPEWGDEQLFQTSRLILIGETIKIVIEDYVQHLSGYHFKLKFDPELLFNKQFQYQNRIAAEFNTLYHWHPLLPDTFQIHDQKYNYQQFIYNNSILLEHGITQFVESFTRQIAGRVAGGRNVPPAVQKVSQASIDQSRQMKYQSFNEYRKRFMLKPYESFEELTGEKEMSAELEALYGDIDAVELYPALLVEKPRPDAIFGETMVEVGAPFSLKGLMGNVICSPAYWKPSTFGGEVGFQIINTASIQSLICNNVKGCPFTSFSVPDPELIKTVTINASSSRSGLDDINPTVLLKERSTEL

[6] = biological target: T2, Prostaglandin G/H synthase 1 (Ovis aries) (UniProt P05979); test: Inhibition of ovine COX-1 assessed as PGE2 formation at 1000 pg/ml (reference value: 981 ng/ml)
T2 sequence (whole entry): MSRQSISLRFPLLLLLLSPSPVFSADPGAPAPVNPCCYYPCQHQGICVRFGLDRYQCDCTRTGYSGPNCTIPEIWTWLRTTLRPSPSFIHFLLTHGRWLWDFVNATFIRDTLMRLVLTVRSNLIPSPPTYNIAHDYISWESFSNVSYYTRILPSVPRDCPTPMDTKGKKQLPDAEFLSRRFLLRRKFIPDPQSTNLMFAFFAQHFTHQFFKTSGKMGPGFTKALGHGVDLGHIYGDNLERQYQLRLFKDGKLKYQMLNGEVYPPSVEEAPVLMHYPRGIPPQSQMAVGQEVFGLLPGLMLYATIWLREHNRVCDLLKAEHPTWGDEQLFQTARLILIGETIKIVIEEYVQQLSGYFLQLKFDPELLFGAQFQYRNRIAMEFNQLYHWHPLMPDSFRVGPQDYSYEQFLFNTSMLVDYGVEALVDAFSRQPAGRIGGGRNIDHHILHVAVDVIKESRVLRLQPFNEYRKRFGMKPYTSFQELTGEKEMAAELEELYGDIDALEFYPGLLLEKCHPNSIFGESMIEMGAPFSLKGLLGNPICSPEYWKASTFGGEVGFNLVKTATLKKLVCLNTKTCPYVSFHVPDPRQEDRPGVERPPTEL

Jurkat [7] = test: Inhibition of apoptosis in human Jurkat cells assessed as caspase-3 expression relative to beta-actin at 10 ug/ml after 24 hrs by RT-PCR analysis; assay type: functional; summary of the method: as §1
[8] = biological target: T1, Prostaglandin G/H synthase 2 (Homo sapiens); test: Inhibition of human recombinant COX-2 assessed as PGE2 formation at 100 pg/ml (reference value: 1072 ng/ml)
PBMC [9] = test: Anti-inflammatory activity in human PBMC assessed as inhibition of LPS-induced TNFalpha production at 10 ug/ml after overnight incubation by immunoassay; assay type: functional
Summary of the method: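 Diluted venous blood from a single donor (10× in RPMI-1640), 1 mL cultures, stimulated with 1 µg/mL LPS from E. coli O:111:B4. Peptides added at 1 and 10 µg/mL from DMSO stock (5 mg/200 µL) diluted in RPMI-1640. DMSO dilutions served as 100% controls. Overnight incubation, then supernatants frozen at -20 C and TNF-α measured by ELISA.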

HT-29 = test: Cytotoxicity against human HT-29 cells at 25 ug/ml; assay type: functional, cell-based
PBMC [10] = test: Immunosuppressive activity in human PBMC assessed as inhibition of PHA-induced cell proliferation at 10 ug/ml after 4 days by MTT assay; assay type: functional, cell-based; summary of the method: as §2
[11] = biological target: T1, Prostaglandin G/H synthase 2 (Homo sapiens); test: Inhibition of human recombinant COX-2 assessed as PGE2 formation at 5000 pg/ml (reference value: 1072 ng/ml)
Jurkat [12] = test: Induction of DNA fragmentation in human Jurkat cells at 10 ug/ml after 24 hrs by agarose gel electrophoresis; assay type: functional, cell-based
Summary of the method: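 Jurkat cells treated 24 h with 10 µg/mL peptide versus DMSO. About 2×10^6 cells lysed overnight at 37 C in Tris-HCl pH 8.5 with EDTA, 5% SDS and proteinase K. Lysates heat-inactivated, RNase-treated, DNA precipitated with isopropanol and ethanol-washed. Fragmentation assessed by gel electrophoresis.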

[13] = biological target: T2, Prostaglandin G/H synthase 1 (Ovis aries); test: Inhibition of ovine COX-1 assessed as PGE2 formation at 100 pg/ml (reference value: 981 ng/ml)

Activity [5]: 1060 ng/mL
Activity [6]: 1030 ng/mL
Activity [8]: 1180 ng/mL
Activity [11]: 1230 ng/mL
Activity [13]: 1110 ng/mL
SMILES: CC[C@H](C)[C@@H]1NC(=O)[C@H](CC(C)C)NC(=O)[C@H](Cc2ccccc2)NC(=O)CC[C@H](Cc2ccccc2)NC(=O)[C@@H]2CCCN2C(=O)[C@@H]2CCCN2C(=O)[C@H](C(C)C)NC(=O)[C@H](CC(C)C)NC(=O)[C@H]([C@@H](C)CC)NC1=O
fold change (FC) (Jurkat [1]): 0.538
fold change (FC) (Jurkat [2]): 0.591
Activity (PBMC [3]): Dose-dependent effect
Activity (PBMC [4]): Non-Toxic
Activity (A-431): inactive
fold change (FC) (Jurkat [7]): 0
inhibition (PBMC [9]): Active
Activity (HT-29): inactive
Activity (PBMC [10]): Active
Activity (Jurkat [12]): Active

— ChEMBL document CHEMBL4043099, “Synthesis and biological activity of cyclolinopeptide A analogues modified with γ4-bis(homo-phenylalanine)” (Bioorg Med Chem, 2017)
